Assay results as given in ChEMBL document CHEMBL3397022, “Absolute structures and bioactivities of euryspongins and eurydiene obtained from the marine sponge Euryspongia sp. collected at Iriomote Island” (Bioorg Med Chem, 2015).

Columns and labels:
[1] = target: T1, Tyrosine-protein phosphatase non-receptor type 1 (Homo sapiens, UniProt P18031); assay: Inhibition of PTP1B (unknown origin) using pNPP as substrate incubated for 10 mins prior to substrate addition measured after 30 mins by microplate reader analysis
T1 sequence (P18031 whole entry): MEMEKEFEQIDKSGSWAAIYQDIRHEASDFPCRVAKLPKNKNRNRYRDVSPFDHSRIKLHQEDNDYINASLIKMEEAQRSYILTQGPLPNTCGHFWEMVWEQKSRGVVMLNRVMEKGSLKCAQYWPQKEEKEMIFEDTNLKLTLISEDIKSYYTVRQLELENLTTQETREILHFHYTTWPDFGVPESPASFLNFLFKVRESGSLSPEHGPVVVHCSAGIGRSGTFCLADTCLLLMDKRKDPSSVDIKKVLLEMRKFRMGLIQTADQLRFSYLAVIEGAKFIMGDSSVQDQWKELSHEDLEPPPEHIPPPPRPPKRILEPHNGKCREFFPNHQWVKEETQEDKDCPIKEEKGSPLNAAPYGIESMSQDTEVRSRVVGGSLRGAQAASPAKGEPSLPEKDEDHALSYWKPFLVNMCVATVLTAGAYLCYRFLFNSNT

[2] = Cytotoxicity against human HuH7 cells […] by MTT assay; format: cell-based; settings: Huh-7
Outline: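 Huh-7 MTT assay: after sample treatment, MTT (5.0 mg/mL stock in saline) added for 90 min at 37 °C. Plate centrifuged at 300 × g for 5 min and supernatant removed. Cells solubilized in 0.040 N HCl in 2-propanol. Absorbance read at 590 nm; survival (%) calculated relative to untreated control.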

[3] = Cytotoxicity against human HCT15 cells after 48 hrs by MTT assay; format: cell-based; settings: HCT-15, 48 h
Outline: (§1)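 Cells grown exponentially in RPMI-1640 with 10% FBS, penicillin and streptomycin at 37 °C, 5.0% CO2. Seeding: HCT-15 at 1.0 × 10^4 cells/well, Jurkat at 2.0 × 10^4 cells/well. Samples added in MeOH and incubated 48 h at 37 °C. MTT and lysis solution (40% DMF, 20% SDS, 2.0% acetic acid, 0.030% HCl) added, then shaken overnight at room temperature. Read at 570 nm.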

Jurkat = assay: Cytotoxicity against human Jurkat cells after 48 hrs by MTT assay; format: cell-based; outline: as §1

Row | SMILES | IC50 [1] | IC50 [2] | IC50 [3] | IC50 (Jurkat)
1 | CC1=C[C@@H]2CC(C)(C)[C@H]1C[C@@H](O)C1=CC(=O)O[C@H]12 | > 40 µM |  | > 40 µM | > 40 µM
2 | C=C/C=C(/CO)c1cc(O)ccc1O | > 50 µM |  | > 50 µM | > 50 µM
3 | CC1=C[C@@H]2CC(C)(C)[C@H]1/C=C\c1ccoc12 [REL-DEHYDROEURYSPONGIN A] |  | > 100 µM | > 45 µM | > 45 µM

Now from value to compound, other results behind:

Row | IC50 [1] | SMILES | IC50 [2] | IC50 [3] | IC50 (Jurkat)
4 | > 40 µM | CC1=C[C@@H]2CC(C)(C)[C@H]1C[C@@H](O)c1ccoc12 | > 100 µM | > 40 µM | > 40 µM
5 | > 35 µM | CO[C@@]12OC(=O)C=C1[C@H](O)C[C@H]1C(C)=C[C@@H]2CC1(C)C |  | > 35 µM | > 35 µM
6 | > 40 µM | C=C/C=C1/CO[C@]2(OC)CC[C@@H](O)[C@@H](O)[C@@H]12 |  | > 40 µM | > 40 µM
